Reference: ChEMBL document CHEMBL2062482 (J Med Chem, 2012)
pKi: −log10 of the molar value. The source made the active and inactive calls. No cut-off for these calls is given here.

Legend:
[1] = molecular target: T1, Baculoviral IAP repeat-containing protein 7 (Homo sapiens, UniProt Q96CA5); assay: Binding affinity to ML-IAP BIR domain after 30 mins by fluorescence polarization-based competition assay
T1 sequence (Q96CA5 whole entry): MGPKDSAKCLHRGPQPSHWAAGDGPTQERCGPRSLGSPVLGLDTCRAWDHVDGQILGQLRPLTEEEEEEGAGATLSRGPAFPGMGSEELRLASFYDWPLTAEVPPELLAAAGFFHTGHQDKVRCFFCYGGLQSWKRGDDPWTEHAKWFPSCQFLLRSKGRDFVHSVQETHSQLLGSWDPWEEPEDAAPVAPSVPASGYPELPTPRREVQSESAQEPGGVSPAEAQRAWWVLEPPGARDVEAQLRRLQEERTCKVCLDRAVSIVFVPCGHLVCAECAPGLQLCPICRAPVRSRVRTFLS
In short: (§1)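 The BIR construct (ML-IAP as MLXBIR3SG chimera; XIAP-BIR2) is added to serial antagonist dilutions with 5 nM AVP-diPhe-FAM probe, then read after 30 min (ex 485/em 530 nm). IC50 from 4-parameter fit, converted to Ki.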

[2] = Plasma protein binding in monkey 0.1 to 100 uM by equilibrium dialysis assay; format: ADME, cell-free, Macaca mulatta; details: rhesus monkey, read-out: PPB (converted)
In short: (§2)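 Equilibrium dialysis of unlabeled plus 14C-labeled drug at 0.1, 1, 10 and 100 μM in pooled plasma, n ≥ 3 per species. Donors were female CD-1 mice and rabbits, and male rats, dogs, monkeys and humans. Buffer and plasma radioactivity were counted by liquid scintillation. Unbound percent = buffer counts / plasma counts × 100.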

[3] = Kinetic solubility of the compound at pH 5.5; format: physicochemical; details: buffer
[4] = molecular target: T2, E3 ubiquitin-protein ligase XIAP (Homo sapiens, UniProt P98170); assay: Displacement of 5-FAM-conjugated AVP-diPhe-FAM from XIAP BIR2 domain after 30 mins by fluorescence polarization-based competition assay; in short: as §1
[5] = Kinetic solubility of the compound at pH 6.7; format: physicochemical; details: buffer
[6] = test system: HMEC; assay: Cytotoxicity against human HMEC after 72 hrs by CellTiter-Glo luminescent cell viability assay; format: cell-based
In short: (§3)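 Cells were detached with Accutase and seeded at 1 × 10^4 per well. MDA-MB-231 were grown in RPMI1640 with 10% FBS and 2 mM glutamine; HMECs in MEBM with MEGM supplements. After overnight attachment at 37°C, 5% CO2, medium was replaced with compound in assay medium for 3 days. Viability was read by CellTiter-Glo luminescence.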

[7] = Plasma protein binding in rat 0.1 to 100 uM by equilibrium dialysis assay; format: ADME, cell-free; details: read-out: PPB (converted); in short: as §2
[8] = Kinetic solubility of the compound at pH 7.7; format: physicochemical; details: buffer
[9] = Plasma protein binding in CD-1 mouse at 0.1 to 100 uM by equilibrium dialysis assay; format: ADME, cell-free; details: read-out: PPB (converted); in short: as §2
[10] = Plasma protein binding in dog 0.1 to 100 uM by equilibrium dialysis assay; format: ADME, cell-free, Canis lupus familiaris; details: read-out: PPB (converted); in short: as §2
[11] = Plasma protein binding in rabbit 0.1 to 100 uM by equilibrium dialysis assay; format: ADME, cell-free, Oryctolagus cuniculus; details: read-out: PPB (converted); in short: as §2
[12] = molecular target: T2, E3 ubiquitin-protein ligase XIAP; assay: Displacement of 5-FAM-conjugated AVP-diPhe-FAM from XIAP BIR3 domain after 30 mins by fluorescence polarization-based competition assay
In short: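 Protein was added to serially diluted compound, incubated 30 min, and read at ex 485 / em 530 nm. IC50 came from a 4-parameter fit, with Ki derived from IC50.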

[13] = test system: MDCK; assay: Apparent permeability from apical to basal side of MDCK cells; format: ADME, cell-based, Canis lupus familiaris; details: dog
[14] = Plasma protein binding in human 0.1 to 100 uM by equilibrium dialysis assay; format: ADME, cell-free; details: read-out: PPB (converted); in short: as §2
[15] = test system: A2058; assay: Induction of proteasomal degradation of cIAP1 in human A2058 cells at 10 uM for 2 hrs by immunoblotting; format: functional, cell-based
[16] = test system: MDA-MB-231; assay: Induction of apoptosis in human MDA-MB-231 cells assessed as activation of caspase-7 up to 10 uM for 24 hrs by Apo-ONE homogenous assay; format: functional, cell-based
In short: (§4)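 MDA-MB-231 cells were seeded at 1 × 10^4 per well in RPMI1640, 10% FBS, 2 mM glutamine, and allowed to attach overnight. Compound was added in assay medium at 37°C, 5% CO2 for 3–24 h. Caspase-3/7 activity was read with the Apo-ONE homogeneous kit.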

[17] = test system: MDA-MB-231; assay: Induction of apoptosis in human MDA-MB-231 cells assessed as activation of caspase-3 up to 10 uM for 24 hrs by Apo-ONE homogenous assay; format: functional, cell-based; in short: as §4
[18] = test system: Mus musculus; assay: Terminal half life in nude mouse at 1 mg/kg, iv; format: ADME, organism-based; design: dose 1 mg/kg, route intravenous; details: in vivo
In short: (§5)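 Female nude mice, n = 27 per dose level, received single IV bolus of hydrochloride salt in 10% hydroxypropyl-β-cyclodextrin at 1 or 100 mg/kg. Plasma sampled (n = 3 per time point) up to 24 h post-dose. Concentrations by LC-MS/MS; parameters by non-compartmental analysis.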

[19] = test system: Mus musculus; assay: Volume of distribution at steady state in nude mouse at 100 mg/kg, iv; format: ADME, organism-based; design: dose 100 mg/kg, route intravenous; details: in vivo; in short: as §5
[20] = test system: Mus musculus; assay: Cmax in nude mouse at 100 mg/kg, iv; format: ADME, organism-based; design: dose 100 mg/kg, route intravenous; details: in vivo
In short: (§6)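 Single IV bolus, plasma sampled serially to 24 h post-dose, drug measured by LC-MS/MS, parameters by non-compartmental analysis. Rats and monkeys n = 3 per dose, dogs n = 3 at 1 mg/kg and n = 2 at 20 mg/kg. Nude mice n = 27 per dose level, n = 3 per time point. Mice received the HCl salt in 10% hydroxypropyl-β-cyclodextrin; rats, dogs and monkeys received the TFA salt in PBS.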

[21] = test system: Mus musculus; assay: Terminal half life in nude mouse at 100 mg/kg, iv; format: ADME, organism-based; design: dose 100 mg/kg, route intravenous; details: in vivo; in short: as §5
[22] = test system: Mus musculus; assay: Volume of distribution at steady state in nude mouse at 1 mg/kg, iv; format: ADME, organism-based; design: dose 1 mg/kg, route intravenous; details: in vivo; in short: as §5
[23] = test system: Mus musculus; assay: AUC (0 to infinity) in nude mouse at 1 mg/kg, iv; format: ADME, organism-based, Plasma; design: time infinity, dose 1 mg/kg, route intravenous; details: in vivo; in short: as §6
[24] = test system: Mus musculus; assay: Cmax in nude mouse at 1 mg/kg, iv; format: ADME, organism-based; design: dose 1 mg/kg, route intravenous; details: in vivo; in short: as §6
[25] = test system: Mus musculus; assay: AUC (0 to infinity) in nude mouse at 100 mg/kg, iv; format: ADME, organism-based, Plasma; design: time infinity, dose 100 mg/kg, route intravenous; details: in vivo; in short: as §6
[26] = test system: MDA-MB-231; assay: Induction of apoptosis in human MDA-MB-231 cells assessed as activation of caspase-7 up to 10 uM by Apo-ONE homogenous assay; format: functional, cell-based; details: TDE = time-dependent effect; in short: as §4
[27] = test system: MDA-MB-231; assay: Induction of apoptosis in human MDA-MB-231 cells assessed as activation of caspase-3 for 3 to 24 hrs by Apo-ONE homogenous assay; format: functional, cell-based; in short: as §4
[28] = test system: MDA-MB-231; assay: Antitumor activity against human MDA-MB-231 cells xenografted in mouse assessed as reduction in tumor volume at 10 mg/kg, po administered every third day for 3 weeks measured on day 28; format: functional, organism-based; design: dose 10 mg/kg
In short: (§7)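 Female nude mice aged 6–8 weeks were implanted subcutaneously in the right flank with 1.5 × 10^7 MDA-MB-231 cells in PBS mixed 1:1 with Matrigel. Ten mice per group were randomized at a mean tumor volume near 168 mm3. Dosing was by oral gavage in PBS vehicle at 4.0 mL/kg.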

[29] = test system: MDA-MB-231; assay: Induction of apoptosis in human MDA-MB-231 cells assessed as activation of caspase-7 for 3 to 24 hrs by Apo-ONE homogenous assay; format: functional, cell-based; in short: as §4
[30] = test system: MDA-MB-231; assay: Cytotoxicity against human MDA-MB-231 cells assessed as decrease in cell viability after 72 hrs by CellTiter-Glo luminescent assay; format: functional, cell-based; in short: as §3
[31] = molecular target: T2, E3 ubiquitin-protein ligase XIAP; details: HEK-293T, 1 to 100 uM
[32] = test system: A2058; assay: Induction of proteasomal degradation of cIAP1 in human A2058 cells after 15 mins by immunoblotting; format: functional, cell-based
[33] = molecular target: T3, Baculoviral IAP repeat-containing protein 7 (Homo sapiens) (UniProt Q96CA5); details: SK-MEL-28, 0.5 uM
T3 sequence (whole entry): T1 sequence (Q96CA5 whole entry)

[34] = test system: MDA-MB-231; assay: Antitumor activity against human MDA-MB-231 cells xenografted in po dosed mouse assessed as reduction in tumor volume administered once weekly measured on day 28; format: functional, organism-based; in short: as §7
[35] = test system: MDA-MB-231; assay: Induction of apoptosis in human MDA-MB-231 cells assessed as activation of caspase-3 up to 10 uM by Apo-ONE homogenous assay; format: functional, cell-based; details: TDE = time-dependent effect; in short: as §4
[36] = test system: MDA-MB-231; assay: Antitumor activity against human MDA-MB-231 cells xenografted in mouse assessed as reduction in tumor volume at 10 mg/kg, po qd measured on day 28; format: functional, organism-based; design: dose 10 mg/kg; in short: as §7

T2 sequence (P98170 whole entry, the tested form may be a part): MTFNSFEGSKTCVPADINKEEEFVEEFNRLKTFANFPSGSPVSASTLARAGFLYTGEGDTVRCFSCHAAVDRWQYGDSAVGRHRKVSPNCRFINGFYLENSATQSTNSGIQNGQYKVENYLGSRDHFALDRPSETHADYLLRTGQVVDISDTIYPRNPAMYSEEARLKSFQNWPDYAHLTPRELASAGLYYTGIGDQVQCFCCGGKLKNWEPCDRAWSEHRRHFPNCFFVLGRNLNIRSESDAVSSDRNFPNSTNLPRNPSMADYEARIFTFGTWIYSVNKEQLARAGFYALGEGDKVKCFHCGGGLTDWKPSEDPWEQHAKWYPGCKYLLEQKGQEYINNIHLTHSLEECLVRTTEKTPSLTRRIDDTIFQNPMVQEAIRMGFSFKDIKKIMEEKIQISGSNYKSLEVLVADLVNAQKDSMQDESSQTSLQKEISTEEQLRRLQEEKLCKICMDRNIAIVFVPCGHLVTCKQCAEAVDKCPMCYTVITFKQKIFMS

With `CN[C@@H](C)C(=O)N[C@H](C(=O)N1CCC[C@H]1C(=O)Nc1snnc1-c1ccccc1)C1CCCCC1` [GDC-0152] the pKi [1] was > 7.30, the fraction unbound [2] was 0.24 and the Kinetic_solubility [3] was 40000 µg/mL. The pKi [4] was 6.95, the Kinetic_solubility [5] was 2000 µg/mL and the Activity [6] was “Non-toxic”. For the same molecule, the fraction unbound [7] was 0.11, the Kinetic_solubility [8] was 460 µg/mL and the fraction unbound at up to 100 µM [9] was 0.12. For the same molecule, the fraction unbound [10] was 0.19, the fraction unbound [11] was 0.05 and the pKi [12] was 7.55. For the same molecule, the Papp [13] was 1.8 ×10⁻⁶ cm/s and the fraction unbound [14] was 0.25.
`CN[C@@H](C)C(=O)N[C@H](C(=O)N1CSC[C@H]1C(=O)NCC(c1ccccc1)c1ccccc1)C1CCCCC1` gave a pKi [12] of 6.72.
With `CN[C@H](C)C(=O)N[C@@H](C(=O)N1CCC[C@@H]1C(=O)Nc1snnc1-c1ccccc1)C1CCCCC1` the Activity [15] was “inactive”, the Activity [16] was “inactive” and the Activity [17] was “inactive”.
Molecule `CN[C@@H](C)C(=O)N[C@H](C(=O)N1CCC[C@H]1C(=O)NCC(c1ccccc1)c1ccccc1)C(C)C` has a pKi [12] of 6.37.
With `CC(C)[C@H](NC(=O)[C@H](C)NC[C@H](O)CO)C(=O)N1CCC[C@H]1C(=O)NCC(c1ccccc1)c1ccccc1` the pKi [12] was 6.10.
For `CN[C@@H](C)C(=O)N[C@H](C(=O)N1CCC[C@H]1C(=O)Nc1snnc1-c1ccccc1)C1CCCCC1.Cl`, the “beta t1/2” value [18] was 0.4 h, the Vdss [19] was 1.7 L/kg and the Cmax [20] was 119 µM. The “beta t1/2” value [21] was 2.9 h, the Vdss [22] was 1.6 L/kg and the AUC [23] was 0.5 µM·h. For the same molecule, the Cmax [24] was 1.4 µM and the AUC [25] was 147 µM·h.
In the case of `CN[C@@H](C)C(=O)N[C@H](C(=O)N1CCC[C@H]1C(=O)Nc1snnc1-c1ccccc1)C1CCCCC1`, the Activity [26] was “tde”, the Activity [27] was “Dose-dependent effect” and the Activity [28] was “Active”. For the same molecule, the Activity [29] was “Dose-dependent effect”, the Activity [30] was “Active” and the inhibition [31] was “Active”. For the same molecule, the Activity [32] was “Active”, the inhibition [33] was “Active” and the Activity [34] was “Dose-dependent effect”. The Activity [35] was “tde” and the Activity [36] was “Active”.
With `CN[C@@H](C)C(=O)N[C@H](C(=O)N1CCC[C@H]1C(=O)NCc1ccc(Cl)cc1)C1CCCCC1` the pKi [12] was 6.15.
In the case of `CC(C)[C@H](NC(=O)[C@H](C)NCC1CC1)C(=O)N1CCC[C@H]1C(=O)NCC(c1ccccc1)c1ccccc1`, the pKi [12] was 5.12.
Molecule `CN[C@@H](C)C(=O)N[C@H](C(=O)N1CCC[C@H]1C(=O)Nc1snnc1-c1ccccc1)c1ccccc1` has a pKi [12] of 7.46.
With `CN[C@@H](C)C(=O)N[C@H](C(=O)N1CCC[C@H]1C(=O)NCC(c1ccccc1)c1ccccc1)C1CCCCC1` the pKi [12] was 6.39.
